Reference: ChEMBL document CHEMBL1126705, “16 beta-([18F]fluoro)estrogens: systematic investigation of a new series of fluorine-18-labeled estrogens as potential imaging agents for estrogen-receptor-positive breast tumors” (J Med Chem, 1993)

What was measured:
Rattus norvegicus [1] = assay: Tested in vivo for the biodistribution in rat uterus/blood at 1 hour after intravenous dose of 15 microCi of the drug and 15 micro g of estradiol; type: ADME, organism-based
Procedure, shortened: (§1)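 Female Sprague-Dawley rats, 25 days old (~40–53 g), ether-anesthetized, given the 18F-labeled estrogen iv via femoral vein in 10% ethanol saline. […] Others were sacrificed by decapitation at 1 or 3 h. Blood and organs were excised, weighed and gamma counted as % injected dose/g, mean ± SD, typically n = 5 (4–6).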

Rattus norvegicus [2] = assay: Tested in vivo for the biodistribution in rat uterus/muscle after 3 hours following an intravenous dose of 15 microCi of drug in 10%ethanol saline; type: ADME, organism-based, Muscle tissue; procedure, shortened: as §1
Rattus norvegicus [3] = assay: Tested in vivo for the biodistribution in rat uterus/muscle at 1 hour after intravenous dose of 15 microCi of the drug and 15 ug of estradiol; type: ADME, organism-based, Muscle tissue; procedure, shortened: as §1
Rattus norvegicus [4] = assay: Tested in vivo for the biodistribution in blood of female rat after 3 hours following an intravenous dose of 15 microCi of drug in 10%ethanol saline; type: ADME, organism-based
Procedure, shortened: (§2)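 Ether-anesthetized 25-day-old female Sprague-Dawley rats (~40–53 g) got the [18F] tracer in 10% ethanol saline via femoral vein. Rats were decapitated at 1 or 3 h, and blood and organs were weighed and gamma-counted. Values are % injected dose/g as mean ± SD, n = 5 per time point.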

Rattus norvegicus [5] = assay: Tested in vivo for the biodistribution in rat bone at 1 hour after intravenous dose of 15 microCi of drug in 10%ethanol saline; type: ADME, organism-based, Bone element; procedure, shortened: as §2
Rattus norvegicus [6] = assay: Tested in vivo for the biodistribution in rat bone at 1 hour after intravenous dose of 15 microCi of the drug and 15 ug of estradiol; type: ADME, organism-based, Bone element
Rattus norvegicus [7] = assay: Tested in vivo for the biodistribution in rat fat after 3 hours following an intravenous dose of 15 microCi of drug in 10%ethanol saline; type: ADME, organism-based, Adipose tissue; procedure, shortened: as §2
Rattus norvegicus [8] = assay: Tested in vivo for the biodistribution in rat ovaries after 3 hours following an intravenous dose of 120 microCi of drug in 10%ethanol saline; type: ADME, organism-based, Female gonad
Procedure, shortened: (§3)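 Immature (25-day-old) female Sprague-Dawley rats, ether-anesthetized, given the fluorine-18-labeled estrogen by femoral vein injection in 10% ethanol saline. […] Other groups were killed by decapitation at 1 or 3 h. Blood and organs were weighed and gamma-counted. Data are % injected dose/g, mean ± SD, typically n = 5 per group.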

Rattus norvegicus [9] = assay: Tested in vivo for the biodistribution in rat ovaries at 1 hour after intravenous dose of 15 microCi of the drug and 15 ug of estradiol; type: ADME, organism-based, Female gonad; procedure, shortened: as §3
Rattus norvegicus [10] = assay: Tested in vivo for the biodistribution in rat muscle at 1 hour after intravenous dose of 15 microCi of drug in 10%ethanol saline; type: ADME, organism-based, Muscle tissue; procedure, shortened: as §3
Rattus norvegicus [11] = assay: Tested in vivo for the biodistribution in rat muscle at 1 hour after intravenous dose of 15 microCi of the drug and 15 ug of estradiol; type: ADME, organism-based, Muscle tissue; procedure, shortened: as §3
Rattus norvegicus [12] = assay: Tested in vivo for the biodistribution in rat fat at 1 hour after intravenous dose of 15 microCi of drug in 10%ethanol saline; type: ADME, organism-based, Adipose tissue; procedure, shortened: as §2
Rattus norvegicus [13] = assay: Tested in vivo for the biodistribution in rat fat at 1 hour after intravenous dose of 15 microCi of the drug and 15 ug of estradiol; type: ADME, organism-based, Adipose tissue
Rattus norvegicus [14] = assay: Tested in vivo for the biodistribution in rat thymus after 3 hours following an intravenous dose of 15 microCi of drug in 10%ethanol saline; type: ADME, organism-based; procedure, shortened: as §3
Rattus norvegicus [15] = assay: Tested in vivo for the biodistribution in rat thymus at 1 hour after intravenous dose of 15 microCi of drug in 10%ethanol saline; type: ADME, organism-based; procedure, shortened: as §3
Rattus norvegicus [16] = assay: Tested in vivo for the biodistribution in rat thymus at 1 hour after intravenous dose of 15 microCi of the drug and 15 micro g of estradiol; type: ADME, organism-based; procedure, shortened: as §3
Rattus norvegicus [17] = assay: Tested in vivo for the biodistribution in rat uterus after 3 hours following an intravenous dose of 15 microCi of drug in 10%ethanol saline; type: ADME, organism-based; procedure, shortened: as §3
Rattus norvegicus [18] = assay: Tested in vivo for the biodistribution in rat uterus at 1 hour after intravenous dose of 15 microCi of drug in 10%ethanol saline; type: ADME, organism-based; procedure, shortened: as §1
Rattus norvegicus [19] = assay: Tested in vivo for the biodistribution in rat uterus at 1 hour after intravenous dose of 15 microCi of the drug and 15 micro g of estradiol; type: ADME, organism-based; procedure, shortened: as §1
Rattus norvegicus [20] = assay: Tested in vivo for the biodistribution in rat uterus/blood at 1 hour after intravenous dose of 15 microCi of drug in 10%ethanol saline; type: ADME, organism-based; procedure, shortened: as §1
Rattus norvegicus [21] = assay: Tested in vivo for the biodistribution in blood of female rat at 1 hour after intravenous dose of 15 microCi of drug in 10%ethanol saline; type: ADME, organism-based; procedure, shortened: as §2
Rattus norvegicus [22] = assay: Tested in vivo for the biodistribution in blood of female rat at 1 hour after intravenous dose of 15 microCi of the drug and 15 u g of estradiol; type: ADME, organism-based
Rattus norvegicus [23] = assay: Tested in vivo for the biodistribution in rat bone after 3 hours following an intravenous dose of 15 microCi of drug in 10%ethanol saline; type: ADME, organism-based, Bone element; procedure, shortened: as §2
Rattus norvegicus [24] = assay: Tested in vivo for the biodistribution in rat kidney at 1 hour after intravenous dose of 15 microCi of drug in 10%ethanol saline; type: ADME, organism-based; procedure, shortened: as §2
Rattus norvegicus [25] = assay: Tested in vivo for the biodistribution in rat kidney at 1 hour after intravenous dose of 15 microCi of the drug and 15 u g of estradiol; type: ADME, organism-based
Rattus norvegicus [26] = assay: Tested in vivo for the biodistribution in rat kidney after 3 hours following an intravenous dose of 15 microCi of drug in 10%ethanol saline; type: ADME, organism-based; procedure, shortened: as §2
Rattus norvegicus [27] = assay: Tested in vivo for the biodistribution in rat liver after 3 hours following an intravenous dose of 15 microCi of drug in 10%ethanol saline; type: ADME, organism-based; procedure, shortened: as §3
Rattus norvegicus [28] = assay: Tested in vivo for the biodistribution in rat liver at 1 hour after intravenous dose of 15 microCi of the drug and 15 u g of estradiol; type: ADME, organism-based; procedure, shortened: as §3
Rattus norvegicus [29] = assay: Tested in vivo for the biodistribution in rat muscle after 3 hours following an intravenous dose of 15 microCi of drug in 10%ethanol saline; type: ADME, organism-based, Muscle tissue; procedure, shortened: as §3
[30] = Partition coefficient (logP); type: physicochemical; details: octanol/water
Procedure, shortened: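 Octanol/water log P estimated from log k'w measured by reversed-phase HPLC (Minick method) on a C8 silica column.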

[31] = biological target: T1, Alpha-fetoprotein (Rattus norvegicus) (UniProt P02773); assay: Relative binding affinity for Alphafetoprotein
T1 sequence (whole entry): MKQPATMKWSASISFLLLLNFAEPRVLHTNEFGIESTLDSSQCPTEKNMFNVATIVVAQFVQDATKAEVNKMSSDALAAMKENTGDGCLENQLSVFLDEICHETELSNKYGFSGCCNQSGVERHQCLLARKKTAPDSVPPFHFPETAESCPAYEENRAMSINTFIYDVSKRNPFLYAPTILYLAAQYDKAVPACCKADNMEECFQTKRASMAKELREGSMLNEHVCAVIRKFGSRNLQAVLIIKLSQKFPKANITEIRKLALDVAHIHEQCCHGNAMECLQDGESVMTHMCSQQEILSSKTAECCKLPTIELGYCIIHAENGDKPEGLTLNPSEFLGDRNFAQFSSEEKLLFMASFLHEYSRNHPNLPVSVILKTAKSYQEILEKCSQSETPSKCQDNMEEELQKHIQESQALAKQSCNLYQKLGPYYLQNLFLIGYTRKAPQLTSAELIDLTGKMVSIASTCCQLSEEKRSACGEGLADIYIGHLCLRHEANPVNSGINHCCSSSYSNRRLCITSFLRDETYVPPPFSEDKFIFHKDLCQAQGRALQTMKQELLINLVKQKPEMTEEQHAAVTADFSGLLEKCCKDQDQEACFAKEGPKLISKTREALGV

[32] = biological target: T2, Sex hormone-binding globulin (Homo sapiens) (UniProt P04278); assay: Relative binding affinity against sex steroid binding protein (SBP)
T2 sequence (whole entry): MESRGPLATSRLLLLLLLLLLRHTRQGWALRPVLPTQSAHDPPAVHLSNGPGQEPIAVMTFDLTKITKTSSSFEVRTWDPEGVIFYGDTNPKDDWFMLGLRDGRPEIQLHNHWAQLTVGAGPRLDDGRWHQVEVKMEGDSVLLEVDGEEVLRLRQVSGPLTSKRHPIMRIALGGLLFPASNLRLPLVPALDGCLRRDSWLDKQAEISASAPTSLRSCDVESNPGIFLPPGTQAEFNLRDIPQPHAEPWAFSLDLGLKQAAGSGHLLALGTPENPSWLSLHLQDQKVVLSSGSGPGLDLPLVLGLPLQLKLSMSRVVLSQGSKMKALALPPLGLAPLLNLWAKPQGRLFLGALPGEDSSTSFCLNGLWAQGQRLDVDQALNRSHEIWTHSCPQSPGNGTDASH

Rattus norvegicus [33] = assay: Tested in vivo for the biodistribution in rat ovaries at 1 hour after intravenous dose of 15 microCi of drug in 10%ethanol saline; type: ADME, organism-based, Female gonad; procedure, shortened: as §3
Rattus norvegicus [34] = assay: Tested in vivo for the biodistribution in rat uterus/muscle at 1 hour after intravenous dose of 15 microCi of drug in 10%ethanol saline; type: ADME, organism-based, Muscle tissue; procedure, shortened: as §1
Rattus norvegicus [35] = assay: Tested in vivo for the biodistribution in rat liver at 1 hour after intravenous dose of 15 microCi of drug in 10%ethanol saline; type: ADME, organism-based; procedure, shortened: as §3
Rattus norvegicus [36] = assay: Tested in vivo for the biodistribution in rat uterus/blood after 3 hours following an intravenous dose of 15 microCi of drug in 10%ethanol saline; type: ADME, organism-based; procedure, shortened: as §1
[37] = biological target: T3, Estrogen receptor (Rattus norvegicus) (UniProt P06211+Q62986)
[38] = biological target: T3, Estrogen receptor (Rattus norvegicus); remark: listed apart in the source

## CC[C@H]1C[C@]2(C)[C@@H](O)[C@@H](F)C[C@H]2[C@@H]2CCc3cc(O)ccc3[C@@H]12
Rattus norvegicus [1]
  Injected: 6.3%
Rattus norvegicus [2]
  Injected: 22.88%
Rattus norvegicus [3]
  Injected: 7.11%
Rattus norvegicus [4]
  Injected: 0.084%
Rattus norvegicus [5]
  Injected: 0.889%
Rattus norvegicus [6]
  Injected: 1.057%
Rattus norvegicus [7]
  Injected: 1.294%
Rattus norvegicus [8]
  Injected: 2.742%
Rattus norvegicus [9]
  Injected: 1.063%
Rattus norvegicus [10]
  Injected: 0.513%
Rattus norvegicus [11]
  Injected: 0.189%
Rattus norvegicus [12]
  Injected: 1.692%
Rattus norvegicus [13]
  Injected: 1.054%
Rattus norvegicus [14]
  Injected: 0.453%
Rattus norvegicus [15]
  Injected: 0.779%
Rattus norvegicus [16]
  Injected: 0.186%
Rattus norvegicus [17]
  Injected: 6.89%
Rattus norvegicus [18]
  Injected: 5.57%
Rattus norvegicus [19]
  Injected: 1.214%
Rattus norvegicus [20]
  Injected: 52.37%
Rattus norvegicus [21]
  Injected: 0.108%
Rattus norvegicus [22]
  Injected: 0.202%
Rattus norvegicus [23]
  Injected: 1.077%
Rattus norvegicus [24]
  Injected: 2.534%
Rattus norvegicus [25]
  Injected: 1.716%
Rattus norvegicus [26]
  Injected: 1.413%
Rattus norvegicus [27]
  Injected: 1.822%
Rattus norvegicus [28]
  Injected: 3.615%
Rattus norvegicus [29]
  Injected: 0.307%
[30]
  logP: 3.72
[31]
  relative binding affinity (RBA): 0.079
[32]
  relative binding affinity (RBA): 0.55
Rattus norvegicus [33]
  Injected: 2.991%
Rattus norvegicus [34]
  Injected: 10.81%
Rattus norvegicus [35]
  Injected: 2.331%
Rattus norvegicus [36]
  Injected: 82.19%
[37]
  NSB: 1.6
[38]
  BSI: 158
